T cell HTS: modulators of CD8 T cell-vesicle binding, primary screen, mouse 2C CD8+ T cells, flow cytometry; 330,000 compounds, 0.068% hits; 2C CD8+ T cell-vesicle binding; hits give low values; response (vesicle binding), % at 7 µM;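 active means response, share of CD8 T cells binding vesicles, and their 90th percentile fluorescence all below set limits, cut at about 80% in these data, passing the limit was not always enough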;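 further: values below 100% mean blocked vesicle binding to the CD8+ T cells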
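material = purified 2C TCR transgenic mouse naive CD8+ T cells | controls = Unloaded micro-vesicles (low), QL9 vesicles with 0.7% DMSO (high) | detection = cytometric PE anti-B7-1 and Alexa647 anti-CD8 signals after 1% paraformaldehyde fixation | incubation = binding step 1.5 h, 37 °C, antibody labelling 20 min, ice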
proCasp3 act: activators of human procaspase-3 D3A mutant, primary screen, biochemical, absorbance, PC-3 D3A mutant, single concentration | Caspase-3 (Homo sapiens), P42574 | recombinant procaspase-3 D3A, Ac-DEVD-pNA absorbance 405 nm | activation, % at 8.5 µM | 330,000 compounds, 0.11% hits;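 active means activation above the mean of all tested compounds plus 3 SD, cut at about 21% in these data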;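 further: 0% = DMSO alone and 100% = DMSO wells spiked with extra 5 µM PC-3 D3A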
Target sequence (P42574 whole entry D9A/D28A/D175A): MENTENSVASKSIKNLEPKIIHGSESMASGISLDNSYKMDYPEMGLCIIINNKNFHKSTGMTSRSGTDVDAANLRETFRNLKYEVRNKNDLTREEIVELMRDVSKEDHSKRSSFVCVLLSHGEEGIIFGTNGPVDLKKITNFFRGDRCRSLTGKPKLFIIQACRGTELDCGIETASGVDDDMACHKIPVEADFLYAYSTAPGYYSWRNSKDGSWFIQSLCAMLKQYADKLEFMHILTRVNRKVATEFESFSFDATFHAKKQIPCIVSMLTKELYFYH
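Test system: Procaspase-3 D3A mutant, all three cleavage aspartates alanine | Dosing: Single dose, 8.5 µM nominal compound, 0.8% DMSO | Schedule: 1 h preincubation, 2 h reaction | Technique: 405 nm absorbance of p-nitroaniline, reads at 0 and 120 min | Repeats: One well per compound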
aDG glyco up: activators of alpha-DG glycosylation, primary screen, uHTS, Pro5-aDG cells, AlphaScreen | 360,000 compounds, 0.22% hits | activation, % at 10 µM | alpha-DG glycosylation AlphaScreen (IIH6); 0% Pro5, 100% B10-LARGE cell signal;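 active means activation of at least 8% versus controls, or a plate z-score of at least 8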;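 further: Pro5 are CHO cells carrying HIG-tagged alpha-DG that lacks glycosylation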
proCasp7 act: procaspase-7 activators, primary screen, counter-screen for procaspase-3 activator project, biochemical, absorbance, HTS, human | Caspase-7 (Homo sapiens), P55210 | 330,000 compounds, 0.093% hits | recombinant procaspase-7, Ac-DEVD-pNA absorbance 405 nm; D23A/D198A/D206A triple mutant, cannot self-cleave; scale: DMSO 0, 5 µM enzyme 100 | activation, % at 8.5 µM;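 active means percent activation above the screen-wide mean plus 3 SD, cut at about 25% in these data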
Target sequence (P55210 whole entry D23A/D198A/D206A): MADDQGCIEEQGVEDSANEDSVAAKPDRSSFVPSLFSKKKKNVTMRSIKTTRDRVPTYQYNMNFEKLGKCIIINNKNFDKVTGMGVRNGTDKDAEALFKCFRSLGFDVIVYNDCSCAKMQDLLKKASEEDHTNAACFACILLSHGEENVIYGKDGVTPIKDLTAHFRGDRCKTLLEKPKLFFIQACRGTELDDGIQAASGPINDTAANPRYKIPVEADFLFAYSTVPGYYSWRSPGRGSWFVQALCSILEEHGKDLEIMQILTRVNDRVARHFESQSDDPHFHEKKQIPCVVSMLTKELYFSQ
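System: Procaspase-7 triple mutant (PC-7 D3A); measure: % activation from two-timepoint absorbance difference, scaled to controls; times: 1 h compound preincubation, 2 h substrate cleavage, 25 °C; also added: Ac-DEVD-pNA substrate, 400 µM as added; measured by: Epi-absorbance of released pNA at 405 nm, two timepoints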
GRK2 aptamer HTS: compounds blocking aptamer binding on GRK2 – biochemical, human GRK2, bead flow cytometry, HTS, primary screen; Beta-adrenergic receptor kinase 1 (Homo sapiens), P25098; FAM-aptamer displacement from GRK2; inhibition of aptamer binding, % at 10 µM; 330,000 compounds, 0.59% hits; AID 488847, 2010;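 active means inhibition of aptamer binding above 40%, roughly 3 SD of noise, on plates passing a quality check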;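 further: median bead fluorescence of bound FAM aptamer so fluorescent compounds give negative values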
CaV13 ICDI inh: Primary screen for inhibitors of IQ motif and Ca2+-dependent inactivation inhibitor domain binding in CACNA1D, Förster resonance energy transfer in living cells, …; HEK cells, CFP/YFP FRET ICDI-IQ, plate reader, 10 min; percent FRET-ratio fall versus neutral wells; inhibition, % at 12.3 µM; 340,000 compounds, 0.098% hits; AID 743397;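 active means mean replicate inhibition of at least 30% and at least 1% of replicates passing that level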;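 further: 0% = median of the neutral control wells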
GRK2 inh confirm: GRK2 aptamer-displacing inhibitors, retest, confirmation, biochemical, cherry pick 1, bead flow cytometry. shares compounds with GRK2 aptamer HTS. bead-bound GRK2, FAM-aptamer displacement. aptamer displacement, % at 10 µM. 2,000 compounds, 4% hits. AID 504451, 2011;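 active means aptamer displacement above 40%, near three times the noise of non-fluorescent compounds, on plates passing quality checks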;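 further: negative values mostly reflect intrinsic compound fluorescence rather than true enhancement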
Aptamer quench 1: fluorescent aptamer quenching in GRK2 counter-screen dose response; Fluorescent RNA aptamer beads, flow cytometry; hits give high values; 110 tested, under 10 active; shares compounds with GRK2 aptamer HTS; fluorescence change (kMESF span), kMESF (test concentration not listed);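 active means compounds whose bead fluorescence drops by more than 37 kMESF across the dose range, marking them as dye quenchers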
FAM quench CP1: counter-screen for GRK2 aptamer inhibitors: fluorescent aptamer quenchers; fluorescence response (% of DMSO), % at 10 µM; Carboxyfluorescein RNA aptamer on beads, flow cytometry quenching; hits give low values; shares compounds with GRK2 aptamer HTS; 2,000 tested, under 10 active;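 active means compounds that quench the bead-bound fluorescent RNA probe, cutting fluorescence to under half of the solvent control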;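 further: counterscreen run without GRK2 so only probe quenching by compound is measured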
GRK2 CP2: GRK2 aptamer-displacing inhibitors, hit retest, confirmation, biochemical, cherry pick 2, bead flow cytometry. shares compounds with GRK2 aptamer HTS. bead-bound GRK2, FAM-aptamer displacement. inhibition of aptamer binding, % at 10 µM. 360 tested, under 10 active. AID 504782, 2011;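 active means inhibition of aptamer binding above 40%, about triple the noise seen with nonglowing compounds, on plates passing quality control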;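 further: negative values mostly come from compounds that fluoresce themselves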
Aptamer quench 2: fluorescence quenching of FAM-labeled RNA aptamer, dose response, artefact control for GRK2 aptamer inhibitor project, biochemical, flow cytometry, cherry pick 2; shares compounds with GRK2 aptamer HTS; change in fluorescence (kMESF span), kMESF (no concentration beside the values); Streptavidin beads; 25 tested, under 10 active;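 active means compounds quenching the bead-bound labeled aptamer, with fluorescence dropping by more than 37 kMESF over the dose range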
FAM quench SP: aptamer fluorescence quenching in GRK2 counter-screen; carboxyfluorescein RNA aptamer beads, flow cytometry quenching; hits give low values; fluorescence response vs DMSO, % at 10 µM; 360 tested, under 10 active; shares compounds with GRK2 aptamer HTS;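 active means response vs DMSO under 50%, meaning signal dropped by over half, treated as fluorescence quencher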;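 further: labelled aptamer on streptavidin beads without GRK2 as a quench counter-screen; 100% = bead fluorescence of DMSO wells and lower means quenching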
FAM quench DR: quenchers of FAM-labeled RNA aptamer fluorescence, dose response, artefact control for GRK2 aptamer binding project, biochemical, powder set 1, flow cytometry; shares compounds with GRK2 aptamer HTS; Bead-bound FAM RNA aptamer fluorescence quenching; hits give low values; fluorescence ratio to DMSO, % at 11.1 µM; 35 tested, under 10 active; AID 588496, 2011;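 active means compounds that dim the fluorescent label, raw bead signal shifting by over 33 units between lowest and highest dose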
The depositor's hits bear a star; i = inactive; · = not tested or not shown. Most compounds without a hit are left out; they make up all but 1.1% or so of the library.

SMILES	T cell HTS	proCasp3 act	aDG glyco up	proCasp7 act	GRK2 aptamer HTS	CaV13 ICDI inh	GRK2 inh confirm	FAM quench CP1	others
O=Cc1ccc(Oc2nc(Cl)ncc2F)cc1	164	·	0	·	39	-5	12	91
CCC(=O)N1CCc2cc(S(=O)(=O)CCC(=O)Nc3ccc(CC)cc3)ccc21	132	7	0	-6	1	-4	·	·	GRK2 CP2=12;FAM quench SP=99
O=C(CCS(=O)(=O)c1ccc(Br)cc1)Nc1cc(F)ccc1F	308	0	0	0	82*	-3	·	·	GRK2 CP2=26;Aptamer quench 2=1.4;FAM quench SP=100;FAM quench DR=99
COc1ccc(C=NNc2ccc(S(=O)(=O)Nc3ccccc3C(=O)O)cc2[N+](=O)[O-])c(OC)c1	228	2	0	-3	4	·	·	·
COc1ccc(C(=O)N2CCCC(c3cc(C(=O)Nc4ccccc4)no3)C2)cc1 (stereo not drawn)	·	·	0	·	·	-3	·	·
S=C1NC[C@H](Cc2ccccc2)N1CC1CCN(CCCC2CCCCC2)CC1	·	·	·	·	·	-6	·	·
Cc1cc(NC(=O)CSc2nnc3c(C)cc4c(C)ccc(C)c4n23)no1	182	8	0	10	0	-8	·	·
CCC1Sc2ccc(S(=O)(=O)CCC(=O)Nc3c(Cl)cc(OC)cc3OC)cc2NC1=O (stereo not drawn)	239	6	0	5	3	-2	·	·	GRK2 CP2=18;FAM quench SP=100
Cc1ccc(-c2csc3ncn(CC#N)c(=O)c23)cc1C	206	9	0	6	86*	5	-1	93
Cc1ccc(C(=O)CSc2cnc3ccccc3n2)cc1C	288	-4	0	-17	7	-5	·	·
O=C(NC(=S)NCc1cccnc1)c1ccccc1	266	2	0	-7	100*	-4	·	·	GRK2 CP2=-35;FAM quench SP=101
CCNc1nc(NCC)n2c(SCC(=O)Nc3ccc(F)cc3)nnc2n1	318	-4	0	8	23	-3	·	·
CCn1c(SCc2ccccc2)nc2c1c(=O)[nH]c(=O)n2C	442	-7	0	-10	0	-6	·	·
O=C(CCS(=O)(=O)c1ccc(Br)cc1)NC1CCCC1	0	6	0	6	80*	-8	61*	99	Aptamer quench 1=0.6;Aptamer quench 2=4.6
COc1ccccc1N1CCN(C(=O)COc2cc(C)cc(C)c2)CC1	219	11	0	-2	3	0	·	·
COc1ccc(CNC(=O)c2cccc(NC(=O)c3ccccc3)c2)cc1	136	5	0	-5	2	2	3	104
O=C(CSc1cn(CCNC(=O)c2cccs2)c2ccccc12)NC1CCCCC1	508	-1	0	-4	7	-3	·	·	GRK2 CP2=-26;FAM quench SP=97
CN(C)C(CNc1ncnc2sc3c(c12)CCCC3)c1ccco1 (stereo not drawn)	207	-1	0	3	1	-19	·	·
CCC(=O)Nc1ccc(C(=O)CSc2nnc(-c3ccccc3F)n2C2CC2)cc1	216	-8	0	3	0	-3	·	·
COc1cccc(-c2nc(N3CCCC3)c3ccccc3n2)c1O	282	5	0	-1	0	-5	·	·
CC(c1nc2ccccc2c(=O)[nH]1)N1CCN(C)CC1 (stereo not drawn)	392	8	0	12	0	-5	·	·	GRK2 CP2=3;FAM quench SP=104
CC(C)=CCC/C(C)=C/CN1C(=O)N(c2ccc(F)cc2)[C@H]2C[C@@H](c3ccccc3)[C@@H](C)[C@@H](C(=O)N3CCOCC3)C[C@H]21	·	·	·	·	·	-5	·	·
CCCCCC(=O)Nc1cccc(C2=NOC3(C2)C[C@@H](C(N)=O)N(C(=O)c2ccc(OC)cc2)C3)c1 (stereo partly drawn)	476	-4	1	4	65*	-5	13	102	Aptamer quench 1=-125
COc1cc(OC)c(C2=NOC(C(=O)O)C2)cc1Cl (stereo not drawn)	303	-5	0	6	2	-5	·	·	GRK2 CP2=-26;FAM quench SP=100
Cn1c(NCc2ccccc2O)nc2ccccc21	276	5	0	-2	45*	-5	1	99
CCN=C1NC(c2ccc(F)cc2)C(C(=O)OC)=C(C)N1Cc1ccccc1C(F)(F)F (stereo not drawn)	·	·	·	·	·	-9	·	·
CCCCCC(=O)N1CC2(CC(c3cccc(NC(=O)[C@@H]4CCC(=O)N4)c3)=NO2)C[C@@H]1C(N)=O (stereo partly drawn)	226	5	0	1	0	-9	·	·	GRK2 CP2=-13;FAM quench SP=100

Screening results deposited in PubChem by several laboratories.
